Activity calls are given as the source filed them. The calls are words filed in the database; no cut-off is given here.
What was measured:
Staphylococcus aureus [1] = test: Antimicrobial activity against Staphylococcus aureus NE163 harboring single transposon insertion mutation in aureolysin at 30 uM incubated for 18 hrs relative to control; assay type: functional
Procedure, shortened: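 CA-MRSA USA300 LAC derivative JE2 and single transposon insertion mutants derived from JE2, each lacking an extracellular protease gene, were exposed to peptides up to 30 μM. The read-out was percent growth inhibition. Peptides were dissolved in PBS, and tests were run in triplicate.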

[2] = Toxicity against reconstructed human skin model assessed as irritation at 50 uM incubated for 1 hr followed by compound washout measured after 42 hrs by MTT assay; assay type: tissue-based, Skin of body
Procedure, shortened: (§1)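 Reconstructed human epidermis with stratum corneum, per OECD TG 439 skin irritation guideline. Tissues exposed 1 h to peptide at 50 μM, then 42 h post-treatment incubation. Viability read by MTT. Controls were SDS and melittin.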

[3] = Toxicity against reconstructed human skin model assessed as tissue viability at 50 uM incubated for 1 hr followed by compound washout measured after 42 hrs by MTT assay; assay type: tissue-based, Skin of body; details: read-out: Activity; procedure, shortened: as §1
[4] = Stability in human serum assessed as half life at 10 mg/ml by UPLC-MS analysis; assay type: ADME, cell-free
Procedure, shortened: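 Peptides dissolved in PBS and incubated in 25% human serum. Intact peptide remaining followed over time to at least 6 h; half-life taken as time to 50% stability.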

Mus musculus [5] = test: Induction of wound healing activity in immunosuppressed Balb/c mouse excisional dorsal wound infection model infected with Acinetobacter baumannii NCTC 13301 assessed as reduction in necrosis of epidermal tissue at wound edges at about 10 mg/kg treated for 7 days once daily; assay type: functional, organism-based; details: time 7.0 day
Mus musculus [6] = test: Induction of wound healing activity in immunosuppressed Balb/c mouse excisional dorsal wound infection model infected with Acinetobacter baumannii NCTC 13301 assessed as reduction in wound expansion at about 10 mg/kg treated for 7 days once daily; assay type: functional, organism-based; details: time 7.0 day
Mus musculus [7] = test: Induction of wound healing activity in immunosuppressed Balb/c mouse excisional dorsal wound infection model infected with Acinetobacter baumannii NCTC 13301 assessed as closed wound at about 10 mg/kg treated for 7 days once daily measured after 20 days; assay type: functional, organism-based; details: time 20.0 day
Mus musculus [8] = test: Induction of wound healing activity in immunosuppressed Balb/c mouse excisional dorsal wound infection model infected with Acinetobacter baumannii NCTC 13301 assessed as area of serocellular crust at about 10 mg/kg treated for 7 days once daily measured after 20 days; assay type: functional; details: time 20 day
Enterococcus faecium = test: Depolarization of cytoplasmic membrane in Enterococcus faecium ATCC 700221 at MIC measured for 45 mins by DiSC3-(5) dye based assay; assay type: functional, organism-based
Procedure, shortened: (§2)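 Bacteria loaded with membrane-potential dye DiSC3-(5), then treated with peptide at its MIC for the respective strain; depolarization read as rise in dye fluorescence; polymyxin B and levofloxacin as reference antibiotics.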

Staphylococcus aureus [9] = test: Depolarization of cytoplasmic membrane in Staphylococcus aureus ATCC 12600 at MIC measured for 45 mins by DiSC3-(5) dye based assay; assay type: functional, organism-based; procedure, shortened: as §2
Acinetobacter baumannii = test: Depolarization of cytoplasmic membrane in Acinetobacter baumannii ATCC 19606 at MIC measured for 45 mins by DiSC3-(5) dye based assay; assay type: functional, organism-based; procedure, shortened: as §2
Pseudomonas aeruginosa = test: Depolarization of cytoplasmic membrane in Pseudomonas aeruginosa PAO1 at MIC measured for 45 mins by DiSC3-(5) dye based assay; assay type: functional, organism-based; procedure, shortened: as §2
Escherichia coli = test: Induction of outer membrane permeabilization in Escherichia coli ATCC 11775 measured for 20 mins by NPN uptake assay; assay type: functional, organism-based
NCI-H460 = test: Anti-cancer activity against human NCI-H460 cells incubated for 72 hrs by Cell Titer Glo assay; assay type: functional, cell-based; details: NCI-H460, 72 h
HCT-116 [10] = test: Anti-cancer activity against human HCT-116 cells incubated for 72 hrs by Cell Titer Glo assay; assay type: functional, cell-based; details: HCT-116, 72 h
HCT-15 = test: Anti-cancer activity against human HCT-15 cells incubated for 72 hrs by Cell Titer Glo assay; assay type: functional, cell-based; details: HCT-15, 72 h
HL-60 = test: Anti-cancer activity against human HL-60 cells incubated for 72 hrs by Cell Titer Glo assay; assay type: functional, cell-based; details: HL-60, 72 h
K562 [11] = test: Anti-cancer activity against human K562 cells incubated for 72 hrs by Cell Titer Glo assay; assay type: functional, cell-based; details: K562, 72 h
MCF7 [12] = test: Anti-cancer activity against human MCF7 cells incubated for 72 hrs by Cell Titer Glo assay; assay type: functional, cell-based; details: MCF7, 72 h
MDA-MB-231 = test: Anti-cancer activity against human MDA-MB-231 cells incubated for 72 hrs by Cell Titer Glo assay; assay type: functional, cell-based; details: MDA-MB-231, 72 h
OVCAR-3 = test: Anti-cancer activity against human OVCAR-3 cells incubated for 72 hrs by Cell Titer Glo assay; assay type: functional, cell-based; details: OVCAR-3, 72 h
PC-3 = test: Anti-cancer activity against human PC-3 cells incubated for 72 hrs by Cell Titer Glo assay; assay type: functional, cell-based; details: PC-3, 72 h
RPMI-8226 = test: Anti-cancer activity against human RPMI-8226 cells incubated for 72 hrs by Cell Titer Glo assay; assay type: functional, cell-based; details: RPMI-8226, 72 h
SW-620 = test: Anti-cancer activity against human SW620 cells incubated for 72 hrs by Cell Titer Glo assay; assay type: functional, cell-based; details: SW-620, 72 h
U-251 = test: Anti-cancer activity against human U-251MG cells incubated for 72 hrs by Cell Titer Glo assay; assay type: functional, cell-based; details: U-251, 72 h
MOLM-13 = test: Anti-cancer activity against human MOLM-13 cells incubated for 24 hrs by WST assay; assay type: functional, cell-based; details: MOLM-13, 24 h
[13] = Anti-cancer activity against human MEC-1 cells incubated for 24 hrs by WST assay; assay type: functional, cell-based; details: MEC1, 24 h
K562 [14] = test: pH-dependent anticancer activity against human K562 cells in DMEM medium at 10 uM incubated for 1 hr; assay type: functional, cell-based
Procedure, shortened: (§3)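 Cells cultured in RPMI, DMEM or PBS, each adjusted to pH 8, 7 or 6, plus one unadjusted (~7.6). Peptide at 10 μM for only 1 h, to limit pH drift from CO₂-bicarbonate buffering. Cell viability read. Controls were melittin, ampicillin and PBS. Two independent repetitions; effects analysed by ANOVA.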

HCT-116 [15] = test: pH-dependent anticancer activity against human HCT-116 cells in PBS medium at 10 uM incubated for 1 hr; assay type: functional, cell-based; procedure, shortened: as §3
MCF7 [16] = test: pH-dependent anticancer activity against human MCF7 cells in DMEM medium at 10 uM incubated for 1 hr; assay type: functional, cell-based; procedure, shortened: as §3
MCF7 [17] = test: pH-dependent anticancer activity against human MCF7 cells in PBS medium at 10 uM incubated for 1 hr; assay type: functional, cell-based; procedure, shortened: as §3
MCF7 [18] = test: Induction of apoptosis in human MCF7 cells in DMEM medium at pH 6 assessed as increase in cleaved capase-3 level at 5 uM; assay type: functional, cell-based
Procedure, shortened: (§4)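 MCF-7 cells treated with peptides at pH 6; apoptosis detected by immunoblotting for cleaved PARP and cleaved caspase-3.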

MCF7 [19] = test: Induction of apoptosis in human MCF7 cells in DMEM medium at pH 6 assessed as increase in cleaved PARP level at 5 uM; assay type: functional, cell-based; procedure, shortened: as §4
B cell = test: Cytotoxicity against human B-lymphocytes assessed as deleterious effect upto 50 uM by flow cytometry; assay type: toxicity, cell-based
Procedure, shortened: (§5)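 Whole blood from a healthy donor treated with peptides up to 50 μM; effect on B and T lymphocytes, granulocytes and monocytes assessed.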

Monocyte = test: Cytotoxicity against human monocytes assessed as deleterious effect upto 50 uM by flow cytometry; assay type: toxicity, cell-based; procedure, shortened: as §5

In the case of H-KKKKLKKILKKLFQFINQLDNQLQDIKQNK-NH2, the inhibition at 30 µM (Staphylococcus aureus [1]) is reported as under 45%, the Activity [2] is reported as “Non-Toxic” and the viability at 1 h, 50 µM [3] is reported as 100%. For the same substance, the half-life at 10 mg/ml [4] was over 6 h, the Activity (Mus musculus [5]) was “Active” and the Activity (Mus musculus [6]) was “Active”. For the same substance, the Activity (Mus musculus [7]) was “Active”, the Activity (Mus musculus [8]) was under 10 mm2 and the Activity (Enterococcus faecium) was “Active”. The Activity (Staphylococcus aureus [9]) was “Active”, the Activity (Acinetobacter baumannii) was “Active” and the Activity (Pseudomonas aeruginosa) was “Active”. The Activity (Escherichia coli) was “Active”, the IC50 (NCI-H460) was 1 µM and the IC50 (HCT-116 [10]) was 1 µM. The IC50 (HCT-15) was 1 µM, the IC50 (HL-60) was 1 µM and the IC50 (K562 [11]) was 1 µM. It also gave an IC50 (MCF7 [12]) of 1 µM, an IC50 (MDA-MB-231) of 1 µM and an IC50 (OVCAR-3) of 1 µM. The IC50 (PC-3) was 1 µM, the IC50 (RPMI-8226) was 1 µM and the IC50 (SW-620) was 1 µM. The IC50 (U-251) was 1 µM, the IC50 (MOLM-13) was at most 10 µM and the IC50 [13] was at most 10 µM. The Activity (K562 [14]) was “Active”, the Activity (HCT-116 [15]) was “Active” and the Activity (MCF7 [16]) was “Active”. The Activity (MCF7 [17]) was “Active”, the Activity (MCF7 [18]) was “Active” and the Activity (MCF7 [19]) was “Active”. The Activity (B cell) was “Non-Toxic” and the Activity (Monocyte) was “Non-Toxic”.

Reference: ChEMBL document CHEMBL5576140, “Computational Design of Pore-Forming Peptides with Potent Antimicrobial and Anticancer Activities” (J Med Chem, 2024)
